Laboratory results taken from ChEMBL document CHEMBL2157934, “Pyrrolidinyl phenylurea derivatives as novel CCR3 antagonists” (Bioorg Med Chem Lett, 2012).
Calls of active or inactive are those of the source. The rule behind the calls is not given here.

Assays:
[1] = biological target: T1, C-C chemokine receptor type 3 (Homo sapiens, UniProt P51677); test: Antagonist activity at CCR3 receptor; assay type: functional
T1 sequence (P51677 whole entry): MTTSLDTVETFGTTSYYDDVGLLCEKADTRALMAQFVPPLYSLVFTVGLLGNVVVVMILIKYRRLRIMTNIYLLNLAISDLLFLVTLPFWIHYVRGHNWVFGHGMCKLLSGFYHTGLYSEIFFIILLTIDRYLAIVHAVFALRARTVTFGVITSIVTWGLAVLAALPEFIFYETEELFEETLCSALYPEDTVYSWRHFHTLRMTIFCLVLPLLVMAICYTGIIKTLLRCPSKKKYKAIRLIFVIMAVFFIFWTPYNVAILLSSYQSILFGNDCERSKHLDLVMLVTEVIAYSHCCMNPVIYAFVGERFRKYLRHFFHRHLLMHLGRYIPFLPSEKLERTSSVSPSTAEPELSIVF

[2] = biological target: T2, C-C chemokine receptor type 1 (Homo sapiens) (UniProt P32246); test: Inhibition of CCR1 receptor at 10 uM
T2 sequence (whole entry): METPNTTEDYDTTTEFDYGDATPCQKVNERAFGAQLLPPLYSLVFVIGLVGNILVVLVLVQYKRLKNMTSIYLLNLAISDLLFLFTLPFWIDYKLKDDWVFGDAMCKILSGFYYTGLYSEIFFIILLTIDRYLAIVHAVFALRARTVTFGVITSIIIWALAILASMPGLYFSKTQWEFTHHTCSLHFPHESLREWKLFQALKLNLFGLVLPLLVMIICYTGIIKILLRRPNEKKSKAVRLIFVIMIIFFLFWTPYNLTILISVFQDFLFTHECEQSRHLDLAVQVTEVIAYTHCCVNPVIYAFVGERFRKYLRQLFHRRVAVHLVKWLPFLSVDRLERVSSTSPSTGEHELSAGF

[3] = Oral bioavailability in cynomolgus monkey; assay type: ADME, organism-based, Macaca fascicularis; conditions: in vivo
[4] = biological target: C-C chemokine receptor type 2 (Homo sapiens) (UniProt P41597); test: Inhibition of CCR2 receptor at 10 uM
Chain of C-C chemokine receptor type 2 (Homo sapiens) (P41597 whole entry, looked up): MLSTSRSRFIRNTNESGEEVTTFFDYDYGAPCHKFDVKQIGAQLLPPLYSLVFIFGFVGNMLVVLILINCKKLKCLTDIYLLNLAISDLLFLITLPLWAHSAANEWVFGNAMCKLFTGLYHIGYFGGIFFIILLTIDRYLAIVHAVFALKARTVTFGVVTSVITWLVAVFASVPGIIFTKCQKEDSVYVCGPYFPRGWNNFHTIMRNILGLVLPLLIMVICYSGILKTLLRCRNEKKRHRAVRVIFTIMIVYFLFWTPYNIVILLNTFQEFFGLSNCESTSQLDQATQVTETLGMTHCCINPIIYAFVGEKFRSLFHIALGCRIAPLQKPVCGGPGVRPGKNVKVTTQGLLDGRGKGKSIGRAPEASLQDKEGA

[5] = biological target: T3, C-C chemokine receptor type 3 (Homo sapiens) (UniProt P51677); test: (§1) Antagonist activity at CCR3 receptor in human eosinophils assessed as inhibition of CCL11-induced degranulation after 4 hrs by ELISA; assay type: functional
T3 sequence (whole entry): T1 sequence (P51677 whole entry)
Method in brief: (§2)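 Eosinophils isolated from peripheral blood of normal human volunteers; wells pre-blocked with 2.5% BSA in PBS, 2 h, 37 °C. 5 × 10^5 cells in RPMI 1640 with 0.5% BSA, with or without 0.6 nM human CCL11 and varying antagonist concentrations, incubated 4 h at 37 °C, 5% CO2. Supernatant EDN quantified by ELISA; IC50 from dose-response.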

[6] = biological target: T1, C-C chemokine receptor type 3; test: as §1; assay type: functional; method in brief: as §2
[7] = biological target: C-C chemokine receptor type 5 (Homo sapiens) (UniProt P51681); test: Inhibition of CCR5 receptor at 10 uM
Chain of C-C chemokine receptor type 5 (Homo sapiens) (P51681 whole entry, looked up): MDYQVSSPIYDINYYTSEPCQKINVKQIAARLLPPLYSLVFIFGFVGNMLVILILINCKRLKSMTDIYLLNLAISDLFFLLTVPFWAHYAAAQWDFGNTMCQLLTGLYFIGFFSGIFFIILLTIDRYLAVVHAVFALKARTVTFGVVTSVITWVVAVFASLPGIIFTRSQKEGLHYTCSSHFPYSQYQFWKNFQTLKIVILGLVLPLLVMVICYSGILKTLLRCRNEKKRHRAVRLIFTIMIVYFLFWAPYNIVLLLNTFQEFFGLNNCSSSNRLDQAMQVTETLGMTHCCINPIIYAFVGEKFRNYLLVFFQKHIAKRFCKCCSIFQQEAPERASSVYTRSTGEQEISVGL

IC50 [1]	SMILES	further results
28 nM	O=C(Nc1cccc(OCCO)c1)N[C@@H]1CCN(Cc2ccc3cc(F)ccc3c2)C1	–
9.9 nM	O=C(Nc1ccccc1COCCO)N[C@@H]1CCN(Cc2ccc3cc(F)ccc3c2)C1	–
71 nM	COCCOc1ccccc1NC(=O)N[C@@H]1CCN(Cc2ccc3cc(F)ccc3c2)C1	–
71 nM	O=C(Nc1ccc(OCCO)cc1)N[C@@H]1CCN(Cc2ccc3cc(F)ccc3c2)C1	–
600 nM	O=C1N(CCc2ccccc2)CCC12CCN(Cc1ccc3cc(F)ccc3c1)CC2	–
41 nM	O=C(NC1CCCCC1)N[C@@H]1CCN(Cc2ccc3cc(F)ccc3c2)C1	–
2.4 nM	O=C(NC1CCN(S(=O)(=O)c2ccccc2O)CC1)N[C@@H]1CCN(Cc2ccc3cc(F)ccc3c2)C1	–
190 nM	CN(C)C(=O)COc1ccccc1NC(=O)N[C@@H]1CCN(Cc2ccc3cc(F)ccc3c2)C1	–
25 nM	O=C(NC1CCN(S(=O)(=O)c2ccccc2O)CC1)N1CCCN(Cc2ccc3cc(F)ccc3c2)CC1	–
51 nM	O=C(Nc1ccccc1OCCCCO)N[C@@H]1CCN(Cc2ccc3cc(F)ccc3c2)C1	–
44 nM	COCc1ccccc1NC(=O)N[C@@H]1CCN(Cc2ccc3cc(F)ccc3c2)C1	–
12 nM	O=C(Nc1ccccc1CCO)N[C@@H]1CCN(Cc2ccc3cc(F)ccc3c2)C1	–
50 nM	O=C(Nc1ccccc1)N[C@@H]1CCN(Cc2ccc3cc(F)ccc3c2)C1	–
1.7 nM	O=C(Nc1ccccc1OCCO)N[C@@H]1CCN(Cc2ccc3cc(F)ccc3c2)C1	inhibition [2]: inactive; bioavailability [3]: 22%; inhibition [4]: inactive; inhibition [5]: Dose-dependent effect; IC50 [6]: 0.87 nM; inhibition [7]: inactive
110 nM	NC(=O)COc1ccccc1NC(=O)N[C@@H]1CCN(Cc2ccc3cc(F)ccc3c2)C1	–
50 nM	CN(C)CCOc1ccccc1NC(=O)N[C@@H]1CCN(Cc2ccc3cc(F)ccc3c2)C1	–
50 nM	O=C(Nc1ccccc1OCCCO)N[C@@H]1CCN(Cc2ccc3cc(F)ccc3c2)C1	–
14 nM	CS(=O)(=O)N1CCC(NC(=O)N[C@@H]2CCN(Cc3ccc4cc(F)ccc4c3)C2)CC1	–
380 nM	O=C(NC1CCN(Cc2ccccc2)CC1)N1CCCN(Cc2ccc3cc(F)ccc3c2)CC1	–
110 nM	O=C(Nc1ccccc1OCCOCCO)N[C@@H]1CCN(Cc2ccc3cc(F)ccc3c2)C1	–
24 nM	O=C(Nc1ccccc1CCCO)N[C@@H]1CCN(Cc2ccc3cc(F)ccc3c2)C1	–

SMILES	IC50 [1]	further results
O=C1OC2(CCN(Cc3ccc4cc(F)ccc4c3)CC2)c2ccccc2N1Cc1ccccc1	2000 nM	–
